Data published in ChEMBL document CHEMBL5236549, “Discovery of 2-Sulfinyl-Diazabicyclooctane Derivatives, Potential Oral β-Lactamase Inhibitors for Infections Caused by Serine β-Lactamase-Producing Enterobacterales” (J Med Chem, 2021).

How the values were obtained:
[1] = Inhibition of bacterial beta-lactamase CTX-M-15 using nitrocefin as substrate incubated for 20 mins; parameters: species or system Bacteria
[2] = Inhibition of bacterial beta-lactamase KPC-2 using nitrocefin as substrate incubated for 20 mins; parameters: species or system Bacteria
Outline: (§1)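 Nitrocefin hydrolysis read by absorbance. Enzyme titrated to give about 0.2 absorbance change over the no-enzyme control. Enzyme added to nitrocefin (final 50 μg/mL) plus inhibitor, no preincubation, read after 20 min at 35 °C. IC50 is 50% reduction of hydrolysis. N = 1.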

[3] = Total clearance in rat by LC-MS/MS analysis; type: ADME; conditions: in vivo
[4] = Inhibition of bacterial beta-lactamase OXA-48 using nitrocefin as substrate incubated for 20 mins; parameters: species or system Bacteria; outline: as §1
Escherichia coli = test: Antibacterial activity against Escherichia coli ATCC SR34100 assessed as reduction in bacterial growth by measuring minimum […] concentration incubated for 16 to 24 hrs by CLSI based two-fold serial dilution method; type: functional; conditions: time 16-24 hrs
Outline: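 MPC₁ by broth microdilution: twofold serial dilutions of inhibitor in cation-adjusted Mueller Hinton broth containing ceftibuten at 1 μg/mL. Inoculum about 5 × 10⁴ cfu/well final, set from OD625. Incubation at 35 °C for 16−20 h. […] N = 1.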

Klebsiella pneumoniae [5] = test: Antibacterial activity against Klebsiella pneumoniae SR100758 assessed as inhibition of bacterial growth incubated for 16 to 24 hrs by CLSI based two-fold serial dilution method; type: functional; conditions: time 16-24 hrs
Outline: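 CLSI broth microdilution in cation-adjusted Mueller Hinton broth, twofold serial dilutions, about 5 × 10⁴ cfu/well from OD625, 35 °C for 16−20 h. MIC is the lowest concentration with no visible growth.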

[6] = AUC in mouse at 10 mg/kg,iv by LC/MS/MS analysis; type: ADME, organism-based; parameters: dose 10 mg/kg, route iv; conditions: in vivo
Outline: (§2)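 Plasma of the parent acid measured by LC/MS/MS (methanol precipitation, positive ESI, external standard); oral values follow prodrug dosing (rat fed, dog and monkey fasted). AUC from 0 h to last time point by linear trapezoid; F from oral AUC versus iv AUC of the parent. N = 2 (rat, dog), N = 3 (monkey, mouse).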

[7] = AUC in rat at 1 mg/kg,iv by LC/MS/MS analysis; type: ADME, organism-based; parameters: dose 1 mg/kg, route iv; conditions: in vivo; outline: as §2
[8] = Total clearance in rat at 1 mg/kg,iv by LC/MS/MS analysis; type: ADME, organism-based; conditions: in vivo
Outline: (§3)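 Intravenous dosing (mouse 10, rat 1, dog 5, monkey 5 mg/kg); plasma quantified by LC/MS/MS after methanol precipitation with external standard; AUC by linear trapezoidal approximation; CLtot = dose/AUC.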

[9] = AUC in dog at 5 mg/kg,iv by LC/MS/MS analysis; type: ADME, organism-based, Canis lupus familiaris; parameters: dose 5 mg/kg, route iv; conditions: in vivo; outline: as §2
[10] = Half life in dog at 5 mg/kg,iv by LC/MS/MS analysis; type: ADME, organism-based, Canis lupus familiaris; conditions: in vivo
Outline: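 After iv dosing, T1/2 taken as ln 2/kel, with kel from the slope of the log concentration–time profile. Plasma levels measured by LC/MS/MS with an external standard.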

[11] = AUC in monkey at 5 mg/kg,iv by LC/MS/MS analysis; type: ADME, organism-based, Macaca mulatta; parameters: dose 5 mg/kg, route iv; conditions: rhesus monkey, in vivo; outline: as §2
[12] = Total clearance in monkey at 5 mg/kg,iv by LC/MS/MS analysis; type: ADME, organism-based, Macaca mulatta; conditions: rhesus monkey, in vivo; outline: as §3
Enterobacter cloacae [13] = test: Antibacterial activity against Enterobacter cloacae SR36276 assessed as inhibition of bacterial growth incubated for 16 to 20 hrs by CLSI based two-fold serial dilution method
Klebsiella pneumoniae [14] = test: Antibacterial activity against Klebsiella pneumoniae ATCC BAA1705 assessed as inhibition of bacterial growth incubated for 16 to 20 hrs by CLSI based two-fold serial dilution method
Klebsiella pneumoniae [15] = test: Antibacterial activity against Klebsiella pneumoniae ATCC SR201218 assessed as inhibition of bacterial growth incubated for 16 to 20 hrs by CLSI based two-fold serial dilution method
Enterobacter cloacae [16] = test: Antibacterial activity against Enterobacter cloacae SR100108 assessed as reduction in bacterial growth by measuring minimum […] concentration incubated for 16 to 20 hrs by CLSI based two-fold serial dilution method; conditions: time 16-20 hrs
Klebsiella pneumoniae [17] = test: Antibacterial activity against Klebsiella pneumoniae SR200487 assessed as reduction in bacterial growth by measuring minimum […] concentration incubated for 16 to 20 hrs by CLSI based two-fold serial dilution method; conditions: time 16-20 hrs

Which results are given for `C[S@@+]([O-])[C@@H]1CC[C@@H]2CN1C(=O)N2O[C@H](F)C(=O)[O-].[Na+]`?
IC50 [1]: 12 nM; IC50 [2]: 14 nM; clearance [3]: 27 mL/min/kg; IC50 [4]: 443 nM; MPC (Escherichia coli): 0.125 µg/mL; MIC (Klebsiella pneumoniae [5]): > 32 µg/mL; AUC [6]: 4920 ng·h/mL; AUC [7]: 620 ng·h/mL; clearance [8]: 27 mL/min/kg; AUC [9]: 19400 ng·h/mL; half-life [10]: 54 min; AUC [11]: 13800 ng·h/mL; clearance [12]: 6.15 mL/min/kg; MIC (Enterobacter cloacae [13]): > 32 µg/mL; MIC (Klebsiella pneumoniae [14]): 32 µg/mL; MIC (Klebsiella pneumoniae [15]): > 32 µg/mL; MPC (Enterobacter cloacae [16]): 1 µg/mL; MPC (Klebsiella pneumoniae [17]): 0.5 µg/mL
